Test results: ChEMBL document CHEMBL4138188, “Eurycomalactone Inhibits Expression of Endothelial Adhesion Molecules at a Post-Transcriptional Level” (J Nat Prod, 2017)
Calls of active or inactive are those of the source. The calls are words filed in the database; no cut-off is given here.

Tests used:
[1] = species: Homo sapiens; test: Inhibition of NF-kappaB in HUVECtert assessed as reduction in TNFalpha-induced E-selectin mRNA expression level at 10 uM pretreated for 30 mins followed by TNFalpha stimulation measured after 2 hrs by qRT-PCR analysis
Method in brief: (§1)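 HUVECtert (immortalised HUVEC, used to passage 15), 0.5 × 10^6 cells grown 48 h on gelatin-coated dishes. Preincubated 30 min with compound or 0.1% DMSO vehicle, then TNFα 10 ng/mL for 2 h (E-selectin) or 4 h (VCAM-1, ICAM-1). After RNA isolation and cDNA synthesis, mRNA was quantified by qRT-PCR using the 2−ΔΔCt method. Means ± SD, n = 3.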

[2] = species: Homo sapiens; test: Inhibition of NF-kappaB in HUVECtert assessed as reduction in TNFalpha-induced VCAM-1 mRNA expression level at 10 uM pretreated for 30 mins followed by TNFalpha stimulation measured after 4 hrs by qRT-PCR analysis; method in brief: as §1
[3] = species: Homo sapiens; test: Inhibition of NF-kappaB in HUVECtert assessed as reduction in TNFalpha-induced ICAM-1 mRNA expression level at 10 uM pretreated for 30 mins followed by TNFalpha stimulation measured after 4 hrs by qRT-PCR analysis; method in brief: as §1
[4] = Inhibition of NF-kappaB in HUVECtert assessed as reduction in TNFalpha-induced VCAM-1 expression level pretreated for 30 mins followed by TNFalpha stimulation measured after 18 hrs by flow cytometry; design: species or system Homo sapiens
Method in brief: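 FITC-antibody surface staining, flow cytometry; expression relative to TNFα-stimulated control. Parthenolide 10 μM as positive control; means ± SD, n = 3, one-way ANOVA/Dunnett versus vehicle.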

[5] = species: Homo sapiens; test: Inhibition of NF-kappaB in HUVECtert assessed as reduction in cyclin D1 mRNA expression level at 1 uM measured up to 240 mins by qRT-PCR analysis
Method in brief: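 HUVECtert incubated without TNFα with 2 μM agent, 1 μM cycloheximide or 0.1% DMSO for 0.5−4 h; cyclin D1 mRNA by qRT-PCR, 2−ΔΔCt analysis.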

[6] = species: Homo sapiens; test: Reduction in p53 level in HUVECtert at 1 uM after 8 hrs by Western blot analysis; type: functional
[7] = species: Homo sapiens; test: Inhibition of de novo protein synthesis in HUVECtert at 1 to 35 uM after 30 mins by Click-iT OPP/Alexa fluor 488 picolyl azide reagent based confocal fluorescence microscopy; type: functional
Method in brief: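 Cells on gelatin coverslips (24 h) exposed 30 min to agent (2 or 5 μM; cycloheximide 1, 3.5, 35 μM) or 0.1% DMSO, then 20 μM OPP for 30 min; formaldehyde fixation, Triton permeabilisation, Alexa 488 picolyl azide click reaction 30 min, nuclear counterstain; confocal imaging at 10×, constant gain and exposure.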

[8] = species: Homo sapiens; test: Reduction in survivin level in HUVECtert at 1 uM by Western blot analysis; type: functional; details: TDE = time-dependent effect
Method in brief: (§2)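 HUVECtert treated with 1 μM cycloheximide, 2 μM agent, vehicle, or left untreated for a time course; cyclin D1 or survivin by Western blot, actin loading control; means ± SD of three blots, one-way ANOVA/Dunnett versus untreated.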

[9] = species: Homo sapiens; test: Inhibition of NF-kappaB in HUVECtert assessed as reduction in TNFalpha-induced E-selectin mRNA expression level at 35 uM pretreated for 30 mins followed by TNFalpha stimulation measured after 2 hrs by qRT-PCR analysis
[10] = species: Homo sapiens; test: Reduction in cyclin A level in HUVECtert at 1 uM after 8 hrs by Western blot analysis; type: functional
[11] = species: Homo sapiens; test: Inhibition of NF-kappaB in HUVECtert assessed as reduction in TNFalpha-induced ICAM-1 mRNA expression level at 35 uM pretreated for 30 mins followed by TNFalpha stimulation measured after 4 hrs by qRT-PCR analysis
[12] = species: Homo sapiens; test: Reduction in cyclin D1 level in HUVECtert at 1 uM by Western blot analysis; type: functional; details: TDE = time-dependent effect; method in brief: as §2
[13] = species: Homo sapiens; test: Inhibition of NF-kappaB in HUVECtert assessed as reduction in TNFalpha-induced VCAM-1 mRNA expression level at 35 uM pretreated for 30 mins followed by TNFalpha stimulation measured after 4 hrs by qRT-PCR analysis
[14] = species: Homo sapiens; test: Inhibition of de novo protein synthesis in HUVECtert at 1 to 35 uM after 30 mins by Click-iT OPP/Alexa fluor 488 picolyl azide reagent based flow cytometry; type: functional
Method in brief: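 HUVECtert (1 × 10^6 cells in tubes) exposed 30 min to agent (2 or 5 μM; cycloheximide 1−35 μM) or vehicle, then 20 μM OPP 30 min; fixed, permeabilised, Alexa 488 click-labelled in Tris buffer pH 7.4; FL-1 flow cytometry relative to control; n = 3, one-way ANOVA/Dunnett.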

SMILES | inhibition [1] | inhibition [2] | inhibition [3] | IC50 [4] | inhibition [5] | Activity [6] | inhibition [7] | Activity [8] | inhibition [9] | Activity [10] | inhibition [11] | Activity [12] | inhibition [13] | inhibition [14]
C=C1C(=O)O[C@@H]2C3O[C@]3(C)CC/C=C(\C)CC[C@@H]12 (some centres undefined) | Active | Active | Active | – | – | – | – | – | – | – | – | – | – | –
C[C@@H]1C[C@@H]([C@H](O)CC2CC(=O)NC(=O)C2)C(=O)[C@@H](C)C1 [CYCLOHEXIMIDE] | – | – | – | 300 nM | inactive | inactive | Active | Tde | inactive | inactive | inactive | Tde | Active | Active
